Measurements as given in ChEMBL document CHEMBL2163245 (J Med Chem, 2012).
Activity calls are given as the source filed them. The rule behind the calls is not given here.

How the values were obtained:
Cytochrome P450 1A2 = target: T1, Cytochrome P450 1A2 (Homo sapiens, UniProt P05177)
T1 sequence (P05177 whole entry): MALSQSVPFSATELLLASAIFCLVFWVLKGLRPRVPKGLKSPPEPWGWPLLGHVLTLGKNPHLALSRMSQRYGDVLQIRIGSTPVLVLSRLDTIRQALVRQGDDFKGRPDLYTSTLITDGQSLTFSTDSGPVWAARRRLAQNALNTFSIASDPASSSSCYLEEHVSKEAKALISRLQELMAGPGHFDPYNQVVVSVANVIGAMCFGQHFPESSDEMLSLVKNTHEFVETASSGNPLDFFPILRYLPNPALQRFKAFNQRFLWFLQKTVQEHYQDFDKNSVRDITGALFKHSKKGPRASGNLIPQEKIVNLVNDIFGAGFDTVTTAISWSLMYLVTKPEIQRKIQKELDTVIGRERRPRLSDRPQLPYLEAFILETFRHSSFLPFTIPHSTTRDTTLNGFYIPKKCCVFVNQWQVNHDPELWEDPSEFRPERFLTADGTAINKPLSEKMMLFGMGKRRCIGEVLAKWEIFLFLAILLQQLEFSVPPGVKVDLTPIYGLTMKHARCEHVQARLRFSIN

Cytochrome P450 2D6 = Cytochrome P450 2D6 (Homo sapiens, UniProt P10635)
Plasma = assay: Fraction unbound in rat plasma; assay type: ADME, cell-free
[1] = target: T2, Potassium voltage-gated channel subfamily KQT member 4 (Homo sapiens, UniProt P56696); assay: Antagonist activity at KCNQ4 expressed in CHO cells incubated for 3 mins by automated patch clamp assay; assay type: functional, cell-based
T2 sequence (P56696 whole entry): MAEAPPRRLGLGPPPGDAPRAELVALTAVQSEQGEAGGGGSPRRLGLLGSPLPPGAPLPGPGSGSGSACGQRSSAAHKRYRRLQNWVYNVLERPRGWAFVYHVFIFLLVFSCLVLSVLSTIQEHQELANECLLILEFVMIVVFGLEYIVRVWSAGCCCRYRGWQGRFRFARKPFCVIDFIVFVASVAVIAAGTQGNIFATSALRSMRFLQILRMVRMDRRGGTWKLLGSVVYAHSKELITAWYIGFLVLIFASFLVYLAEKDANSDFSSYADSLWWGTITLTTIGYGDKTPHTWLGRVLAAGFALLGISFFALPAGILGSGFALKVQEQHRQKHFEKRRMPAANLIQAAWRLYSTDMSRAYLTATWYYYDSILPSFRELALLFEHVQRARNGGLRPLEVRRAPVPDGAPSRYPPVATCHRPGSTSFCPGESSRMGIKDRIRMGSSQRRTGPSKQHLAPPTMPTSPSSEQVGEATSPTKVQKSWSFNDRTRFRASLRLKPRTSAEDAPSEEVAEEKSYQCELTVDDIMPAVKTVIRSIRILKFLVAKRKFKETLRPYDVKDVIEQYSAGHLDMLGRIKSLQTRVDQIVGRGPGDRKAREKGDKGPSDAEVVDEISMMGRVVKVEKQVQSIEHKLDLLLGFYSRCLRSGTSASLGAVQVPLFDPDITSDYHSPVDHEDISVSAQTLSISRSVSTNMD
Method in brief: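 Population patch clamp on CHO cells stably expressing KCNQ4, freshly dislodged at 7,000 cells/well in extracellular solution (mM: 137 NaCl, 4 KCl, 1 MgCl2, 1.8 CaCl2, 10 HEPES, 10 glucose, pH 7.4). Cells were perforated with 50 μg/ml amphotericin B, held at -70 mV, and stepped to +40 mV. Current was measured at +40 mV before and after 3 min compound exposure and expressed as percent change in the same well.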

Brain = assay: Fraction unbound in rat brain homogenate; assay type: ADME, tissue-based
[2] = Inhibition of N-type calcium channel at 10 uM
[3] = Inhibition of KATP
[4] = Drug uptake in Sprague-Dawley rat brain at 10 mg/kg, ip after 1 hr by LC/MS analysis; assay type: ADME, organism-based; set-up: dose 10 mg/kg, route intraperitoneal; conditions: read-out: Drug uptake
Method in brief: (§1)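 Male Sprague-Dawley rats (250 g) dosed 10 mg/kg i.p., formulated 3 mg/mL in 10% Tween 80/sterile water. Blood (cardiac puncture) and brain taken at 1 h. Brain washed in cold PBS, frozen, homogenized 1:3 (w/w) in 70:30 isopropanol:water. Plasma and homogenate precipitated with acetonitrile containing carbamazepine internal standard, diluted 1:1 with water, quantified by ESI LC/MS/MS using MRM in positive mode.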

[5] = target: Melatonin receptor type 1A (Homo sapiens) (UniProt P48039); assay: Inhibition of human MT1 at 10 uM
[6] = target: Voltage-gated potassium channel, KQT; KCNQ2(Kv7.2)/KCNQ3(Kv7.3) (Homo sapiens, UniProt O43525+O43526); assay: Antagonist activity at KCNQ2/Q3 expressed in CHO cells incubated for 3 mins by automated patch clamp assay
[7] = target: T3, Potassium voltage-gated channel subfamily KQT member 1 (Homo sapiens, UniProt P51787); assay: Antagonist activity at KCNQ1 expressed in CHO cells incubated for 3 mins by automated patch clamp assay
T3 sequence (P51787 whole entry): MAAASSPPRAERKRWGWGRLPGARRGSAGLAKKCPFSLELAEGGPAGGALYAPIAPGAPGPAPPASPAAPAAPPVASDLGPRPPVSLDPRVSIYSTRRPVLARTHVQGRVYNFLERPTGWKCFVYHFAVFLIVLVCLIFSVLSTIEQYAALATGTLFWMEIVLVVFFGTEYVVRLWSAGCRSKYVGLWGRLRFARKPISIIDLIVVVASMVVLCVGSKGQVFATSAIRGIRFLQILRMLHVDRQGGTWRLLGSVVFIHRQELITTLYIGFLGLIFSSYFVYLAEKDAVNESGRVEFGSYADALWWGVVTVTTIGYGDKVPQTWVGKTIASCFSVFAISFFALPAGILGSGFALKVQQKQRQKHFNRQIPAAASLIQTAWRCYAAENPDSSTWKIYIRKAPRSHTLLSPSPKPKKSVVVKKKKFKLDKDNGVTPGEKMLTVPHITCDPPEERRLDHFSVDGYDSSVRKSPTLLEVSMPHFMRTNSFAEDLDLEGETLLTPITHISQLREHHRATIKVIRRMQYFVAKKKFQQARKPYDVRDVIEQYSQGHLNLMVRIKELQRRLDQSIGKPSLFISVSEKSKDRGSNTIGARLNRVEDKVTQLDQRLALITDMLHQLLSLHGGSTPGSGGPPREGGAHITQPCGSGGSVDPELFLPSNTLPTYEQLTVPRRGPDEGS

[8] = Inhibition of L-type calcium channel at 10 uM
[9] = target: Potassium voltage-gated channel subfamily KQT member 2 (Homo sapiens, UniProt O43526); assay: Antagonist activity at KCNQ2 expressed in CHO cells incubated for 3 mins by automated patch clamp assay; assay type: functional, cell-based
[10] = Plasma concentration in Sprague-Dawley rat at 10 mg/kg, ip after 1 hr by LC.MS analysis; assay type: ADME, organism-based; set-up: dose 10 mg/kg, route intraperitoneal
Method in brief: as §1

[11] = target: Voltage-gated potassium channel, IKs; KCNQ1(Kv7.1)/KCNE1(MinK) (Homo sapiens, UniProt P15382+P51787); assay: Antagonist activity at KCNQ1/E1 expressed in CHO cells incubated for 3 mins by automated patch clamp assay
Cytochrome P450 2C9 = Cytochrome P450 2C9 (Homo sapiens, UniProt P11712)
[12] = target: Voltage-gated inwardly rectifying potassium channel KCNH2 (Homo sapiens, UniProt Q12809); assay: Inhibition of human ERG
Voltage-gated inwardly rectifying potassium channel KCNH2, sequence (Q12809 whole entry): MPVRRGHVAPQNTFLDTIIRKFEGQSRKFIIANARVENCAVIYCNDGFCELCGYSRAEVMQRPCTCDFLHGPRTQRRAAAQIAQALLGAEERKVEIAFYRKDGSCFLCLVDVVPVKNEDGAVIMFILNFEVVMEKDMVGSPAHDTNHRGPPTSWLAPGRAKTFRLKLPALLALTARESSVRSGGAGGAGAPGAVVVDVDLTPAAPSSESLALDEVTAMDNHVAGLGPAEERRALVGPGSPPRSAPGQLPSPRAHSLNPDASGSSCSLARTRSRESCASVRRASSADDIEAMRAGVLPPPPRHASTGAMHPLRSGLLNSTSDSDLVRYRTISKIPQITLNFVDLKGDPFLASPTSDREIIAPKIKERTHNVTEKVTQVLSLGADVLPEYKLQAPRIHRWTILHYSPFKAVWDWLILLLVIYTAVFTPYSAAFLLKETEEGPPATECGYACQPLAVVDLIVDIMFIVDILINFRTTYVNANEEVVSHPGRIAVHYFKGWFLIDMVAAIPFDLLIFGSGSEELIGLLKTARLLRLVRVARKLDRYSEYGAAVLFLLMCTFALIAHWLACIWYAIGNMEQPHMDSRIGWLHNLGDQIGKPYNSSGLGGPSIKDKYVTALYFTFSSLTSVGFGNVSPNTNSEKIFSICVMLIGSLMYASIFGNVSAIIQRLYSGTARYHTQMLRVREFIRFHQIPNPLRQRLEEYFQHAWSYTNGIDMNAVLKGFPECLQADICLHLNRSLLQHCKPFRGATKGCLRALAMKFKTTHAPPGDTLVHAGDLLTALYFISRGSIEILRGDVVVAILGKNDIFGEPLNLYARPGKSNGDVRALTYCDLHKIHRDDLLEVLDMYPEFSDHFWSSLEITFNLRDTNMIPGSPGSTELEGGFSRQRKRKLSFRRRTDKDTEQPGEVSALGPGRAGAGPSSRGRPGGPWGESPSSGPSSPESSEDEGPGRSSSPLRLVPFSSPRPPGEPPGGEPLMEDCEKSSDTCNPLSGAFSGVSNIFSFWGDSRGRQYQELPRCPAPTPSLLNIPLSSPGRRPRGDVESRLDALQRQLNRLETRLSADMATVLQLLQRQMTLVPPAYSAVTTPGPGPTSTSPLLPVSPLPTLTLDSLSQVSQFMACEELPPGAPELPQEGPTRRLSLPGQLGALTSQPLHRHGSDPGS

Melatonin receptor type 1A (Homo sapiens), sequence (P48039 whole entry): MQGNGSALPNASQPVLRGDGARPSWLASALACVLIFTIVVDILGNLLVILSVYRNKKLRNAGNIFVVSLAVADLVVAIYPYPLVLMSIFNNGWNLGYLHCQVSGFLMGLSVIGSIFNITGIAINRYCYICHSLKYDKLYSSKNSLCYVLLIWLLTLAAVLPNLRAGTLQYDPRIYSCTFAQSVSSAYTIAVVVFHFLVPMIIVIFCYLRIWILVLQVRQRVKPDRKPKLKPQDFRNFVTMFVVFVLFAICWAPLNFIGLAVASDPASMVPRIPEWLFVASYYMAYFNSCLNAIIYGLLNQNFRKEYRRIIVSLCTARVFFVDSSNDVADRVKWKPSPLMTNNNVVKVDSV
Potassium voltage-gated channel subfamily KQT member 2, sequence (O43526 whole entry): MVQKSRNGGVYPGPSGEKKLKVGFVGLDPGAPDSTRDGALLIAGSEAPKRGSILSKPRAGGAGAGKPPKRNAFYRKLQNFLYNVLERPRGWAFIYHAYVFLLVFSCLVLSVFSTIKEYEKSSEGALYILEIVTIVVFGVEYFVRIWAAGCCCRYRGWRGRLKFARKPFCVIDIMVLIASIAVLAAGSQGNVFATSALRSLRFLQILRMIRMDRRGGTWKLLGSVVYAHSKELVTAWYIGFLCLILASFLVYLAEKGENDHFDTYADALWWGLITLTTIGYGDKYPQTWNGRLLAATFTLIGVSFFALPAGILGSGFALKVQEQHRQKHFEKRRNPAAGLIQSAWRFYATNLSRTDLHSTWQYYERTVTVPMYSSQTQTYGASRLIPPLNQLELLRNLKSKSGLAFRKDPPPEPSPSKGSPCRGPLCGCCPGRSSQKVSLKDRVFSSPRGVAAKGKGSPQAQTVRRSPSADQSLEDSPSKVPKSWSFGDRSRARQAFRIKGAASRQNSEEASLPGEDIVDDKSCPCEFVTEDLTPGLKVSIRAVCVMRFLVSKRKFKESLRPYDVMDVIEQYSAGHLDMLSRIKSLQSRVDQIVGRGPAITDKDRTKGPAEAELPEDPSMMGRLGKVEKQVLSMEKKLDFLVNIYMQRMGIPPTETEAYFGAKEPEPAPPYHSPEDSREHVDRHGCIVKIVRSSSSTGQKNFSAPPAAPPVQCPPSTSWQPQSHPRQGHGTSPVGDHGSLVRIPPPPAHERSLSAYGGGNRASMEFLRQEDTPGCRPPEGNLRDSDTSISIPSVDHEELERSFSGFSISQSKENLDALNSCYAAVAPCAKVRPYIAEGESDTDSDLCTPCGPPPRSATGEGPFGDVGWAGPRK
Voltage-gated potassium channel, KQT; KCNQ2(Kv7.2)/KCNQ3(Kv7.3), sequence (O43526 whole entry): as above
Voltage-gated potassium channel, KQT; KCNQ2(Kv7.2)/KCNQ3(Kv7.3), sequence (O43525 whole entry): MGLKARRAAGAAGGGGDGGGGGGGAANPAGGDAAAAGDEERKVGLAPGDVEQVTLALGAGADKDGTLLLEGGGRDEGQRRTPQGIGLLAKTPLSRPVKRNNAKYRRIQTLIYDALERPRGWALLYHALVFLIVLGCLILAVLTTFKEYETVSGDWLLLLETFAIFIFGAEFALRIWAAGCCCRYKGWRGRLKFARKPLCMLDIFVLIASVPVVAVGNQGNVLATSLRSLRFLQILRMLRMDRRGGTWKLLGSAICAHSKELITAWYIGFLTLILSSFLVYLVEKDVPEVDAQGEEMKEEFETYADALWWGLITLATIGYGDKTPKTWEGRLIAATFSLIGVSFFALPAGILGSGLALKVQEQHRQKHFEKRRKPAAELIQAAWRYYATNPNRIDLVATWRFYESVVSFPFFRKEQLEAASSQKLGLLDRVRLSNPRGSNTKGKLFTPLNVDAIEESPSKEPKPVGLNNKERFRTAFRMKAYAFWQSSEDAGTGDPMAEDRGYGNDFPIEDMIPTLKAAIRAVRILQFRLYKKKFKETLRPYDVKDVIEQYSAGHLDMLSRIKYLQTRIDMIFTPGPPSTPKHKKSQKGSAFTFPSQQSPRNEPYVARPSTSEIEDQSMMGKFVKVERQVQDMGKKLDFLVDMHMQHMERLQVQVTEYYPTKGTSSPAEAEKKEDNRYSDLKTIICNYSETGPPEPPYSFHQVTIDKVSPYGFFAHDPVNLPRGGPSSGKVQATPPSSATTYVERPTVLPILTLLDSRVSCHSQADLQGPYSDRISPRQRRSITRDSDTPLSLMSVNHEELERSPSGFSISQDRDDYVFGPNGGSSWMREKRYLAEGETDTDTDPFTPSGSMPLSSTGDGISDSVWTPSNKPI
Cytochrome P450 2C9, sequence (P11712 whole entry): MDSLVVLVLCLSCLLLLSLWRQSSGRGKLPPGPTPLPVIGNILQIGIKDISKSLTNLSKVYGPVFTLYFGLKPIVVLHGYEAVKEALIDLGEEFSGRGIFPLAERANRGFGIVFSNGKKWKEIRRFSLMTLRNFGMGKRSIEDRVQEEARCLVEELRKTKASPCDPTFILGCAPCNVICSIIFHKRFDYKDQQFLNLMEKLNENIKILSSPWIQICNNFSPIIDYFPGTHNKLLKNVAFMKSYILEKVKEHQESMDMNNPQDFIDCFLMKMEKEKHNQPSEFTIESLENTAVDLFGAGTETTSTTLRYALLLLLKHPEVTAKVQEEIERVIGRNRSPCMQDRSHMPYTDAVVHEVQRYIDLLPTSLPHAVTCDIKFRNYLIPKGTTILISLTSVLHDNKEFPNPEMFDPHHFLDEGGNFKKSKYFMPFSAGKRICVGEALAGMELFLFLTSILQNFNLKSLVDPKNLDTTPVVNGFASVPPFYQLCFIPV
Cytochrome P450 2D6, sequence (P10635 whole entry): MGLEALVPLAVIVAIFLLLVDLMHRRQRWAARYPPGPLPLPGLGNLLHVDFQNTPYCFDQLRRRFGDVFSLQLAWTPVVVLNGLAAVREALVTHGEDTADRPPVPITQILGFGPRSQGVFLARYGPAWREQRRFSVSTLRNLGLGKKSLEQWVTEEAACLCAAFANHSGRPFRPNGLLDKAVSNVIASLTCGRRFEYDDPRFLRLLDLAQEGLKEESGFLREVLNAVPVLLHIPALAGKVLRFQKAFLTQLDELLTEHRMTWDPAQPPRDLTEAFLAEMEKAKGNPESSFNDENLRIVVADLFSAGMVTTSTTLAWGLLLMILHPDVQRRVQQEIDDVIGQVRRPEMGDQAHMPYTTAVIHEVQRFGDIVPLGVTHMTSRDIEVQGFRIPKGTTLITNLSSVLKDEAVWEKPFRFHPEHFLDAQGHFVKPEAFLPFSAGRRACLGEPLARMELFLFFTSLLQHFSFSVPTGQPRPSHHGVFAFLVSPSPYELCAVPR

`CC[C@H](C(=O)Nc1ccccc1N1CCCC1)c1ccccc1` gave an IC50 (Cytochrome P450 1A2) of 6.1 µM, an IC50 (Cytochrome P450 2D6) of 19.9 µM and a Fu (Plasma) of 0.6%. The IC50 [1] was 0.2 µM, the Fu (Brain) was 0.3% and the inhibition [2] was “inactive”. For the same molecule, the inhibition [3] was “inactive”, the concentration at 1 h [4] was 208 ng/g and the inhibition [5] was 61%. The IC50 [6] was 0.12 µM, the IC50 [7] was 2.92 µM and the inhibition [8] was “inactive”. It also gave an IC50 [9] of 0.07 µM, a concentration at 1 h [10] of 116 ng/mL and an IC50 [11] of 8.12 µM. For the same molecule, the IC50 (Cytochrome P450 2C9) was 18.9 µM and the “inhibition (INH)” value [12] was “Not Active”.
